Measured values published in paper PMC8295177 (Cancer discovery, 2021).
Values joined by “and” are separate entries in the source; they are usually repeats but may differ in a detail not shown here. Equal values may be shown once.

How the values were obtained:
[1] = tested on: patients treated with mobocertinib 160 mg daily; experiment: Safety and tolerability; assay type: in vivo, human; details: for Treatment-related TEAE Anemia, Any Grade / Treatment-related TEAE Anemia, Grade ≥3 / Treatment-related TEAE Decreased appetite, Any Grade / Treatment-related TEAE Decreased appetite, Grade ≥3 / Treatment-related TEAE Dermatitis acneiform, Any Grade / Treatment-related TEAE Dermatitis acneiform, Grade ≥3 / Treatment-related TEAE Diarrhea, Any Grade / Treatment-related TEAE Diarrhea, Grade ≥3 / Treatment-related TEAE Dry skin, Any Grade / Treatment-related TEAE Dry skin, Grade ≥3 / Treatment-related TEAE Dyspepsia, Any Grade / Treatment-related TEAE Dyspepsia, Grade ≥3 / Treatment-related TEAE Fatigue, Any Grade / Treatment-related TEAE Fatigue, Grade ≥3 / Treatment-related TEAE GERD, Any Grade / Treatment-related TEAE GERD, Grade ≥3 / Treatment-related TEAE Increased lipase, Any Grade / Treatment-related TEAE Increased lipase, Grade ≥3 / Treatment-related TEAE Nausea, Any Grade / Treatment-related TEAE Nausea, Grade ≥3 / Treatment-related TEAE Paronychia, Any Grade / Treatment-related TEAE Paronychia, Grade ≥3 / Treatment-related TEAE Pruritus, Any Grade / Treatment-related TEAE Pruritus, Grade ≥3 / Treatment-related TEAE Rash maculo-papular, Any Grade / Treatment-related TEAE Rash maculo-papular, Grade ≥3 / Treatment-related TEAE Rash, Any Grade / Treatment-related TEAE Rash, Grade ≥3 / Treatment-related TEAE Stomatitis, Any Grade / Treatment-related TEAE Stomatitis, Grade ≥3 / Treatment-related TEAE Vomiting, Any Grade / Treatment-related TEAE Vomiting, Grade ≥3: number (%) of patients
Summary of the method: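 Safety pooled phase 1 and phase 2 patients who received at least one dose at an initial 160 mg daily, given orally in continuous 28-day cycles. Treatment-related TEAEs were tallied at any grade and at grade ≥3. The EGFRex20ins NSCLC subgroup came from dose escalation plus expansion cohort 1. Grade 3–4 toxicity led to withholding the drug, with up to two dose reductions allowed.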

[2] = tested on: previously treated NSCLC with EGFRex20ins mutations; experiment: Investigator-assessed antitumor activity; assay type: in vivo, human; details: for Best confirmed response: Stable disease: observed ≥6 weeks after first dose
[3] = tested on: patients with advanced NSCLC refractory to standard therapies; experiment: Phase 1 dose-escalation study; assay type: in vivo
[4] = Plasma pharmacokinetics of mobocertinib in dose-escalation patients; assay type: in vivo, human; details: oral
Summary of the method: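 Patients with NSCLC took oral capsules once daily in continuous 28-day cycles. Plasma was sampled at prespecified times after the first dose (Cycle 1, Day 1) and at steady state (Cycle 2, Day 1). Drug and active metabolites were quantified by validated LC-MS. Tmax, Cmax and AUC0–24 came from noncompartmental analysis. Effective half-life was derived from accumulation as a geometric mean.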

[5] = 28 patients with EGFRex20ins mutations treated at 160 mg daily
[6] = 136 patients treated at 160 mg daily
[7] = all patients treated at 160 mg daily (n=136)
[8] = patients with EGFRex20ins treated at 160 mg daily (n=28)
[9] = 80 mg total daily dose (n=9), includes 80 mg daily and 40 mg twice daily

**Q.** What does the source list for `C=CC(=O)Nc1cc(Nc2ncc(C(=O)OC(C)C)c(-c3cn(C)c4ccccc34)n2)c(OC)cc1N(C)CCN(C)C` [mobocertinib]?
**A.** patients with AEs leading to discontinuation [1, 5]: 25%; patients with AEs requiring dose interruption [1, 5]: 57%; patients with AEs requiring dose reduction [1, 5]: 18%; patients who experienced a treatment-emergent adverse event (TEAE) [1, 6]: 99%; patients with TEAEs considered related to mobocertinib treatment [1, 6]: 96%; patients with TEAEs requiring discontinuation [1, 6]: 16%; patients with TEAEs requiring dose interruption [1, 6]: 54%; patients with TEAEs requiring dose reduction [1, 6]: 17%; patients with grade 3 or higher treatment-related TEAEs [1, 6]: 40%; patients with serious treatment-related TEAEs [1, 6]: 13%; serious treatment-related TEAE diarrhea, patients [1, 6]: 4%; serious treatment-related TEAE vomiting, patients [1, 6]: 4%; treatment-related diarrhea, any grade, patients [1, 6]: 83%; treatment-related diarrhea, grade ≥3, patients [1, 6]: 21%; treatment-related nausea, any grade, patients [1, 6]: 43%; treatment-related rash, any grade, patients [1, 6]: 33%; treatment-related vomiting, any grade, patients [1, 6]: 26%; diarrhea leading to discontinuation, patients ([1]; 136 patients treated at 160 mg daily (7/136)): 5%; Treatment-related TEAE Anemia, Any Grade [1, 7]: 19 (14); Treatment-related TEAE Anemia, Grade ≥3 [1, 7]: 3 (2); Treatment-related TEAE Decreased appetite, Any Grade [1, 7]: 29 (21); Treatment-related TEAE Decreased appetite, Grade ≥3 [1, 7]: 1 (1); Treatment-related TEAE Dermatitis acneiform, Any Grade [1, 7]: 19 (14); Treatment-related TEAE Dermatitis acneiform, Grade ≥3 [1, 7]: 1 (1); Treatment-related TEAE Diarrhea, Any Grade [1, 7]: 113 (83); Treatment-related TEAE Diarrhea, Grade ≥3 [1, 7]: 28 (21); Treatment-related TEAE Dry skin, Any Grade [1, 7]: 30 (22); Treatment-related TEAE Dry skin, Grade ≥3 [1, 7]: 0; Treatment-related TEAE Dyspepsia, Any Grade [1, 7]: 16 (12); Treatment-related TEAE Dyspepsia, Grade ≥3 [1, 7]: 0; Treatment-related TEAE Fatigue, Any Grade [1, 7]: 28 (21); Treatment-related TEAE Fatigue, Grade ≥3 [1, 7]: 2 (1); Treatment-related TEAE GERD, Any Grade [1, 7]: 17 (13); Treatment-related TEAE GERD, Grade ≥3 [1, 7]: 0; Treatment-related TEAE Increased lipase, Any Grade [1, 7]: 15 (11); Treatment-related TEAE Increased lipase, Grade ≥3 [1, 7]: 7 (5); Treatment-related TEAE Nausea, Any Grade [1, 7]: 58 (43); Treatment-related TEAE Nausea, Grade ≥3 [1, 7]: 5 (4); Treatment-related TEAE Paronychia, Any Grade [1, 7]: 22 (16); Treatment-related TEAE Paronychia, Grade ≥3 [1, 7]: 0; Treatment-related TEAE Pruritus, Any Grade [1, 7]: 14 (10); Treatment-related TEAE Pruritus, Grade ≥3 [1, 7]: 0; Treatment-related TEAE Rash maculo-papular, Any Grade [1, 7]: 22 (16); Treatment-related TEAE Rash maculo-papular, Grade ≥3 [1, 7]: 1 (1); Treatment-related TEAE Rash, Any Grade [1, 7]: 45 (33); Treatment-related TEAE Rash, Grade ≥3 [1, 7]: 1 (1); Treatment-related TEAE Stomatitis, Any Grade [1, 7]: 28 (21); Treatment-related TEAE Stomatitis, Grade ≥3 [1, 7]: 5 (4); Treatment-related TEAE Vomiting, Any Grade [1, 7]: 36 (26); Treatment-related TEAE Vomiting, Grade ≥3 [1, 7]: 5 (4); Treatment-related TEAE Anemia, Any Grade [1, 8]: 5 (18); Treatment-related TEAE Anemia, Grade ≥3 [1, 8]: 0; Treatment-related TEAE Decreased appetite, Any Grade [1, 8]: 11 (39); Treatment-related TEAE Decreased appetite, Grade ≥3 [1, 8]: 0; Treatment-related TEAE Dermatitis acneiform, Any Grade [1, 8]: 5 (18); Treatment-related TEAE Dermatitis acneiform, Grade ≥3 [1, 8]: 0; Treatment-related TEAE Diarrhea, Any Grade [1, 8]: 23 (82); Treatment-related TEAE Diarrhea, Grade ≥3 [1, 8]: 9 (32); Treatment-related TEAE Dry skin, Any Grade [1, 8]: 5 (18); Treatment-related TEAE Dry skin, Grade ≥3 [1, 8]: 0; Treatment-related TEAE Dyspepsia, Any Grade [1, 8]: 6 (21); Treatment-related TEAE Dyspepsia, Grade ≥3 [1, 8]: 0; Treatment-related TEAE Fatigue, Any Grade [1, 8]: 4 (14); Treatment-related TEAE Fatigue, Grade ≥3 [1, 8]: 1 (4); Treatment-related TEAE GERD, Any Grade [1, 8]: 3 (11); Treatment-related TEAE GERD, Grade ≥3 [1, 8]: 0; Treatment-related TEAE Increased lipase, Any Grade [1, 8]: 7 (25); Treatment-related TEAE Increased lipase, Grade ≥3 [1, 8]: 2 (7); Treatment-related TEAE Nausea, Any Grade [1, 8]: 11 (39); Treatment-related TEAE Nausea, Grade ≥3 [1, 8]: 3 (11); Treatment-related TEAE Paronychia, Any Grade [1, 8]: 8 (29); Treatment-related TEAE Paronychia, Grade ≥3 [1, 8]: 0; Treatment-related TEAE Pruritus, Any Grade [1, 8]: 5 (18); Treatment-related TEAE Pruritus, Grade ≥3 [1, 8]: 0; Treatment-related TEAE Rash maculo-papular, Any Grade [1, 8]: 7 (25); Treatment-related TEAE Rash maculo-papular, Grade ≥3 [1, 8]: 1 (4); Treatment-related TEAE Rash, Any Grade [1, 8]: 13 (46); Treatment-related TEAE Rash, Grade ≥3 [1, 8]: 0; Treatment-related TEAE Stomatitis, Any Grade [1, 8]: 6 (21); Treatment-related TEAE Stomatitis, Grade ≥3 [1, 8]: 2 (7); Treatment-related TEAE Vomiting, Any Grade [1, 8]: 10 (36); Treatment-related TEAE Vomiting, Grade ≥3 [1, 8]: 2 (7); Best confirmed response: Not evaluated ([2]; 80 mg total daily dose (n=9)): 0 n (%); Best confirmed response: Progressive disease ([2]; 80 mg total daily dose (n=9)): 1 (11) n (%); Best confirmed response: Complete response [2, 9]: 1 (11) n (%); Best confirmed response: Partial response [2, 9]: 1 (11) n (%); Best confirmed response: Stable disease ([2]; 80 mg total daily dose (n=9)): 6 (67) n (%); confirmed ORR ([2]; 120 mg daily (4/21)): 19%; Best confirmed response: Complete response ([2]; 120 mg daily (n=21)): 1 (5) n (%); Best confirmed response: Not evaluated ([2]; 120 mg daily (n=21)): 3 (14) n (%); Best confirmed response: Partial response ([2]; 120 mg daily (n=21)): 3 (14) n (%); Best confirmed response: Progressive disease ([2]; 120 mg daily (n=21)): 3 (14) n (%); Best confirmed response: Stable disease ([2]; 120 mg daily (n=21)): 11 (52) n (%); investigator-assessed confirmed ORR ([2]; 160 mg daily (12/28; 95% CI 24–63%)): 43%; disease control rate ([2]; 160 mg daily (24/28; 95% CI 67–96%)): 86%; Best confirmed response: Complete response ([2]; 160 mg daily (n=28)): 0 n (%); Best confirmed response: Not evaluated ([2]; 160 mg daily (n=28)): 2 (7) n (%); Best confirmed response: Partial response ([2]; 160 mg daily (n=28)): 12 (43) n (%); Best confirmed response: Progressive disease ([2]; 160 mg daily (n=28)): 2 (7) n (%); Best confirmed response: Stable disease ([2]; 160 mg daily (n=28)): 12 (43) n (%); median PFS ([2]; 160 mg daily, 28 EGFRex20ins patients (95% CI 4.4–15.6)): 7.3 months and 7 months; median duration of response in confirmed responders ([2]; 160 mg daily, 28 EGFRex20ins patients (95% CI 5.0–not reached)): 14 months and 13.9 months; 12-month event-free rate (PFS) ([2]; 160 mg daily, 28 EGFRex20ins patients (95% CI 16–53%)): 34%; investigator-assessed confirmed ORR ([2]; 160 mg daily, patients with baseline brain metastases (3/12; 95% CI 5–57%)): 25%; median investigator-assessed PFS ([2]; 160 mg daily, patients with baseline brain metastases (95% CI 1.8–15.9)): 3.7 months; 12-month event-free rate (PFS) ([2]; 160 mg daily, patients with baseline brain metastases (95% CI 3–52%)): 23%; investigator-assessed confirmed ORR ([2]; 160 mg daily, patients without baseline brain metastases (9/16; 95% CI 30–80%)): 56%; median duration of response in confirmed responders ([2]; 160 mg daily, patients without baseline brain metastases (95% CI 5.0–16.6)): 13.8 months; 12-month event-free rate (PFS) ([2]; 160 mg daily, patients without baseline brain metastases (95% CI 18–66%)): 43%; confirmed ORR ([2]; 5–40 mg daily (0/12)): 0%; Best confirmed response: Complete response ([2]; 5–40 mg daily (n=12)): 0 n (%); Best confirmed response: Not evaluated ([2]; 5–40 mg daily (n=12)): 2 (17) n (%); Best confirmed response: Partial response ([2]; 5–40 mg daily (n=12)): 0 n (%); Best confirmed response: Progressive disease ([2]; 5–40 mg daily (n=12)): 7 (58) n (%); confirmed ORR ([2]; 5–40 mg daily (n=12)): 0 [0–26] n (%) [95% CI]; Best confirmed response: Stable disease ([2]; 5–40 mg daily (n=12)): 3 (25) n (%); confirmed ORR ([2]; 80-mg total daily dose (2/9)): 22%; recommended phase 2 dose (RP2D) ([3]; human, in vivo, po, 28 days): 160 mg daily; maximum tolerated dose (MTD) ([3]; oral, 28-day cycles, dose escalation 5-180 mg daily): 160 mg daily; half-life ([4]; human, plasma): 11 to 17 h; exposure (AUC0–24) dose dependence ([4]; dose range 5 mg to 180 mg daily): approximately dose-proportional
